Bioassay records from PubChem BioAssay.
Sampled rows, rich in hits. Any-hit rate of the full collection: about 4.8%.
697 NFkB inh = inhibitors of PMA/ionomycin-induced NF-kB reporter, 697 cells, primary screen, B-cell NF-kB inhibitor project, cell-based, luminescence, uHTS. 697 B-cell NF-kB luciferase reporter, 16 h. inhibition, % at 4 µM. 330,000 tested, 0.33% active; in the data active = inhibition above about 35%
Jurkat NFkB inh = inhibitors of induced NF-kB luciferase reporter, primary screen, TCR NF-kB activation inhibitor project, cell-based, luminescence, uHTS | AID 435003, 2010 | 330,000 tested, 0.53% active | Jurkat, PMA/ionomycin-induced NF-kB luciferase reporter | inhibition, % at 4 µM; in the data active = inhibition above about 50%
T cruzi repl = inhibitors of intracellular T. cruzi growth, primary screen, luminescence, NIH3T3 host cells. inhibition, % (no concentration beside the values). AID 1885, 2009. 300,000 tested, 1.4% active. T. cruzi beta-gal in NIH3T3, 90 h;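 active = mean inhibition across valid replicates above about 55%, limit read from the data; inconclusive = mean below that limit but half or more replicates reach it; inactive = mean below it, under half of replicates reach it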;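 note: signal also drops with host cell toxicity which is not excluded here; higher percent means less beta-gal luminescence so fewer parasites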
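System – NIH/3T3 host cells with β-galactosidase reporter T. cruzi · Doses – single 50 nL compound addition per well in DMSO · Reagent – 5000 T. cruzi trypomastigotes/well · Medium – Low-serum DMEM with 2% FBS · Timing – ≥90 h infection period, 3 h prior cell attachment · Evaluation – parasite load inhibition, % · Technique – GalScreen luminescence, 60 min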
HSF-1 act = HSF-1 activators, primary screen, NIH3T3-HGL cells, MG132 stress, luminescence, single point; AID 504408, 2011; NIH3T3-HGL HSF-1 luciferase reporter, 8 h; 100% = twice DMSO control signal; 300,000 tested, 1.7% active; activation, % at 9 µM;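 active = mean replicate activation of at least 50% with a set share of replicates each reaching 50%; inconclusive = only one of those two conditions met; inactive = mean below 50% and too few replicates reaching it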
HSF1 inhib = HSF1 inhibitors in luciferase reporter cells, primary screen, cell-based, NIH3T3, luminescence. AID 2098, 2009. 300,000 tested, 0.77% active. activity change, negative = inhibition, % at 7.5 µM (by protocol). NIH3T3-HGL HSE-luciferase, MG132-induced, luminescence 8 h; stronger effect = lower value;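 active = more than half of replicate wells show activity change below -50%, luminescence cut by over half; inconclusive = some wells, but at most half, below -50%; inactive = no replicate well below -50%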;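 note: luciferase reports HSF-1 transcriptional activity via heat shock element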
GPR7 antag = GPR7 receptor antagonists, primary screen, cell-based, fluorescence, single concentration | GPR7-expressing cells, fluorescence antagonist assay | inhibition, % at 4.4 µM | 290,000 tested, 1.1% active | AID 1861, 2009; in the data active = inhibition above about 16%, passing the limit was not always enough;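 note: cells stimulated with the agonist NPW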
Target sequence (P48145 whole entry, looked up): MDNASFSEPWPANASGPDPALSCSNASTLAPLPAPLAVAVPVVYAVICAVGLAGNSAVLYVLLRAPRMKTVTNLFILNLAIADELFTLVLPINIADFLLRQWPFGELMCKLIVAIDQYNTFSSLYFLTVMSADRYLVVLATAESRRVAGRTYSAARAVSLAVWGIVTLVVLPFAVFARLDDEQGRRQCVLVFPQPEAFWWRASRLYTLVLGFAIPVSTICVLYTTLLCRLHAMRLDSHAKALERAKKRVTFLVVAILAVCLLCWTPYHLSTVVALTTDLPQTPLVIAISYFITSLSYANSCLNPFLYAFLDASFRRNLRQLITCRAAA
Jurkat NFkB conf = PMA/ionomycin-induced NF-kB reporter inhibitors, Jurkat retest, confirmation, T-cell NF-kB inhibitor project, cell-based, luminescence, single concentration; shares compounds with Jurkat NFkB inh; Jurkat NF-kB luciferase, 16 h; inhibition, % at 4 µM; 2,700 tested, 27% active; AID 435020, 2010;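 active = inhibition reaching about 45% at 4 µM in either replicate, limit read from the data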
Large screens that a line does not name were inactive (follow-up assays come after a bar, where shown).

Cc1nn(-c2ccccc2)c2nc(N)c(C#N)c(-c3ccc(O)c(O)c3)c12	none
COc1cccc(C(=O)/C=C/Nc2cc(C)ccc2O)c1	Jurkat NFkB inh 67.4 | Jurkat NFkB conf inactive
Nc1c(C(=O)Nc2cccc(C(=O)O)c2)sc2nc3c(cc12)CCCC3	Jurkat NFkB inh 70 | Jurkat NFkB conf inactive
O=C(NCCC1=CCCCC1)NC12CC3CC(CC(C3)C1)C2	none | Jurkat NFkB conf inactive
COc1ccc(CCNC(=O)CCCn2c(SCC(N)=O)nc3cc4c(cc3c2=O)OCO4)cc1OC	none
c1cnc(SCCOc2ccc3c(c2)CCC3)nc1	HSF-1 act 56.9 | Jurkat NFkB conf inactive
O=C(Nc1cccc(S(=O)(=O)N2CCCCC2)c1)Nc1ccc(Cl)cc1Cl	none
O=c1c2sc(-c3ccccc3)cc2nc2n1CCCCC2	HSF-1 act 55 | Jurkat NFkB conf inactive
c1ccc(-c2c(-c3ccccc3)n(Cc3ccco3)c3ncnc(NCCCn4ccnc4)c23)cc1	none
COc1ccc(N/C=C/C(=O)c2ccc(C)cc2)c([N+](=O)[O-])c1	none | Jurkat NFkB conf inactive
CCC(C)[C@@H](N)C(=O)N/N=C/c1ccc2ncccc2c1 (stereo not given in full)	none
CC(=O)c1c(C)[nH]c(C(=O)NCCC2=CCCCC2)c1C	none
CCOC(=O)c1ccc(Nc2cnc3ccccc3n2)cc1	HSF-1 act 55.8 | Jurkat NFkB conf inactive
CCOC(=O)/C=C/S(=O)(=O)c1ccc(NC(C)=O)cc1	Jurkat NFkB inh 53, GPR7 antag 18 | Jurkat NFkB conf inactive
COc1ccccc1NS(=O)(=O)c1cccc(C(=O)N2CC(C)OC(C)C2)c1 (stereo not given)	none (no result: GPR7 antag)
O=C(Sc1cccc2cccnc12)c1ccc(F)cc1	Jurkat NFkB inh 100.9 (no result: T cruzi repl, HSF-1 act, HSF1 inhib) | Jurkat NFkB conf 59.7
O=C(NC1CCCN(CCc2ccccc2)C1)c1c(F)cccc1F (stereo not given)	none
COc1cc(C(=O)OCC(=O)Nc2sccc2C(N)=O)cc(OC)c1OC	Jurkat NFkB inh 54 | Jurkat NFkB conf inactive
CO/N=C/C(=N\Nc1ccc(C)cc1)C(=O)c1ccc(OC)cc1	Jurkat NFkB inh 51 | Jurkat NFkB conf inactive
COc1ccc(CCNC(=O)COC(=O)/C=C/c2ccc3c(c2)OCO3)cc1OC	none (no result: T cruzi repl, HSF-1 act, HSF1 inhib, GPR7 antag)
CCN(C[C@H]1N[C@@](CC)(C(=O)OC)[C@H]2C(=O)N(Cc3ccccc3)C(=O)[C@@H]12)C(=O)c1ccc(C(C)(C)C)cc1	none (no result: T cruzi repl, HSF-1 act, HSF1 inhib, GPR7 antag)
Cc1cccc(OCC(=O)Nc2cc(C)ccc2O)c1	Jurkat NFkB inh 71.7, HSF-1 act 180.6 | Jurkat NFkB conf 55.0
CN(C)c1ccc(-c2nnc(-c3ccccc3F)o2)cc1	none | Jurkat NFkB conf inactive
COc1ccc(C(NC(=O)C(C)C)c2ccc3cccnc3c2O)cc1 (stereo not given)	Jurkat NFkB inh 61.1 | Jurkat NFkB conf 64.6
S=C(NCCc1ccccn1)Nc1ccccc1Cl	none
N=c1sccn1CC(=O)Nc1cccc(Oc2ccccc2)c1	none
CS(=O)(=O)N1CCc2ccc(NC(=O)C3CCCO3)cc2C1 (stereo not given)	none
CCOc1cccc2cc(-c3csc(NC(=O)CCC(=O)NCCN4CCCCC4C)n3)c(=O)oc12 (stereo not given)	none | Jurkat NFkB conf inactive
COc1ccc(NC(=O)C(=S)NC2CCCCC2)cc1	none | Jurkat NFkB conf inactive
O=C1NC2(CCCCCC2)C(=O)N1Cc1c(F)cccc1Cl	none
O=C(NCc1ccc2c(c1)OCO2)NC12CC3CC(CC(C3)C1)C2	none
CC(Sc1nnc2ccccn12)C(=O)NCc1ccc2c(c1)OCO2 (stereo not given)	none
C=CCc1c(C)c(C#N)c2nc3ccccc3n2c1NCCN(C)C	none
CC(C)Oc1ccc2c(=O)c(-c3ccccc3)coc2c1	none | Jurkat NFkB conf inactive
CCC(C)(C)c1ccc(OCCCC[n+]2cccc(C)c2C)c(C(C)(C)CC)c1	Jurkat NFkB inh 94.2, GPR7 antag 21.6 | Jurkat NFkB conf 74.5
Cc1ccc2c(c1)C=CC(C#N)N2C(=O)c1ccccc1 (stereo not given)	Jurkat NFkB inh 55.4 | Jurkat NFkB conf inactive
Cc1ccc(O)c(NC(=O)c2cc(-c3ccc(F)cc3)on2)c1	Jurkat NFkB inh 70.7, HSF-1 act inconclusive | Jurkat NFkB conf inactive
O=C(NCc1ccccc1)C1=C[C@@H](C2CCCCC2)C[C@@H](OCCCCO)O1	none (no result: GPR7 antag)
COc1ccc(C(=O)OCC(=O)Nc2sccc2C(N)=O)cc1OC	none
CCCc1nc2oc3c(NCCCN(C)C)ncnc3c2c2c1CCCC2	Jurkat NFkB inh 90 | Jurkat NFkB conf inactive
COc1nc(Nc2nc3ccccc3c(=O)[nH]2)nc2ccc(C)cc12	Jurkat NFkB inh 81, T cruzi repl 58 | Jurkat NFkB conf inactive
Cc1ccc(-c2nnc(Nc3ccc(O)cc3)c3ccccc23)cc1S(=O)(=O)NCCO	none
Cc1ccc(NC(=O)c2snc3c(=O)[nH]cnc23)cc1C	none (no result: 697 NFkB inh, Jurkat NFkB inh, T cruzi repl, HSF-1 act, HSF1 inhib)
CC(=O)Nc1ccc(NC(=O)c2nc(S(=O)(=O)Cc3cccc(C)c3)ncc2Cl)cc1	HSF1 inhib inconclusive
Cc1ccc(-c2csc3nc[nH]c(=O)c23)cc1	none
COc1ccc(C(=O)c2ccc(OC)c(N)c2)cc1N	Jurkat NFkB inh 53 | Jurkat NFkB conf inactive
Oc1ccc(/C=C/c2ccc3ccccc3n2)cc1	none
Cc1ccc(CN=C(N)Nc2nc(C)cc(C)n2)cc1	Jurkat NFkB inh 73 | Jurkat NFkB conf inactive
CSc1cccc(NC(=S)N2CCC(N(C)C3CCCCC3C)CC2)c1 (stereo not given)	none
CCc1ccccc1NC(=O)CN1CCN(C(=O)C2CCN(C(=O)/C=C/c3ccccc3)CC2)CC1	none (no result: T cruzi repl, HSF-1 act, HSF1 inhib, GPR7 antag)
CCN1CCN(c2ccc(NC(=O)c3ccc4c(c3)OCCO4)cc2C)CC1	none (no result: T cruzi repl, HSF-1 act, HSF1 inhib, GPR7 antag) | Jurkat NFkB conf inactive
Cn1cc(/C=N/n2cnc3scc(-c4ccc(Cl)cc4)c3c2=O)c2ccccc21	Jurkat NFkB inh 62 | Jurkat NFkB conf 50
NC(=O)C1=C[C@H](C2CCCCC2)C[C@H](OCc2ccc(CO)cc2)O1	none
